This is an account of results in ChEMBL document CHEMBL5316295, “Systematic Design of Adenosine Analogs as Inhibitors of a Clostridioides difficile-Specific DNA Adenine Methyltransferase Required for Normal Sporulation and Persistence” (J Med Chem, 2023).

Activity calls are given as the source filed them. The calls are words filed in the database; no cut-off is given here. A value given as a limit tells only on which side of the number the result lay.

Assay [1] can be described thus: Inhibition of Clostridioides difficile-specific DNA adenine methyltransferase PDB 7RFK using 5'-CGA TTC AAA AAG TCC CAA G-3' and 3'-GCT AAG TTT TTC AGG GTT C-5' as substrate and SAM as cosubstrate preincubated for 5 mins followed by substrate and cosubstrate addition and measured after 3 mins by MTase-Glo assay. The method in brief:
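Then 2.5 μM 19-bp dsDNA and 40 μM SAM were added, 3 min at ~22 °C, TFA quench (0.1%). Luminescent SAH readout against a serially diluted SAH standard curve; IC50 and Hill slope reported.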

Assay [2] in a line: Binding affinity to Clostridioides difficile-specific DNA adenine methyltransferase PDB 7RFK by MicroCal PEAQ ITC analysis. In outline:
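CamA (pXC2184 construct) in 325 mM NaCl, 20 mM Tris–HCl pH 7.5, 0.5 mM TCEP, 10% DMSO at 25 °C; 200–900 μM compound titrated into 20–60 μM protein (0.2 μL initial injection then 18 × 2 μL; reverse titration for poorly soluble compounds). Data fitted to a one-site model with offset subtracted to obtain K_D.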
(In general: In ITC the heat of successive injections is recorded.)

In assay [3] the test system is Caulobacter vibrioides. The assay can be described thus: Inhibition of Caulobacter vibrioides CcrM using 5'-CGA TTC AAA AAG TCC CAA G-3' and 3'-GCT AAG TTT TTC AGG GTT C-5' as substrate and SAM as cosubstrate at 10 uM incubated for 5 mins. In outline:
(§1)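 Conditions were enzyme 0.1 μM, DNA 5 μM, SAM 30 μM, inhibitor 10 μM, at ~22 °C in 50 mM Tris–HCl pH 7.5, 100 mM NaCl, 1 mM DTT, 0.25% DMSO, run 5 min. Substrate and SAM levels were above K_M.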

In assay [4] the target is T1, DNA adenine methylase (Escherichia coli K-12) (UniProt P0AEE8).
T1 sequence (whole entry): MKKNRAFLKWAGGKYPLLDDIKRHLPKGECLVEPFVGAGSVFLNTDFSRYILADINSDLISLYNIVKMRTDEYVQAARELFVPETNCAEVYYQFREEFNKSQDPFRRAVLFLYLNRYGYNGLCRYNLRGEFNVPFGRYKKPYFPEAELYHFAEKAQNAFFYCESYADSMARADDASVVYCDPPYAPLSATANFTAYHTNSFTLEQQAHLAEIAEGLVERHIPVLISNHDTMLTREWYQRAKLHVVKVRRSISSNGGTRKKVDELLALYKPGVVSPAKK
As to the kind of experiment: Inhibition of Escherichia coli Dam using 5'-CCG CGG ATC CTG CT-3' and 3'-GGC GCC TAG GAC GA-5' as substrate and SAM as cosubstrate at 10 uM incubated for 5 mins. In outline:
as §1

Assay [5] concerns the target mRNA (2'-O-methyladenosine-N(6)-)-methyltransferase (Homo sapiens) (UniProt Q9H4Z3). As to the kind of experiment: Inhibition of human PCIF1 using m7GpppAmG as substrate and SAM as cosubstrate at 10 uM incubated for 15 mins. The method in brief: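 Enzyme 0.1 μM with 5 μM RNA, 30 μM SAM and 10 μM inhibitor at ~22 °C in 50 mM Tris–HCl pH 7.5, 100 mM NaCl, 1 mM DTT, 0.25% DMSO. PCIF1 run 15 min with capped RNA; MettL5-Trm112 run 1 h with ssRNA.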

Assay [6] addresses DNMT3A-DNMT3L (Mus musculus) (UniProt O88508+Q9CWR8). As to the kind of experiment: Inhibition of mouse DNMT3A/DNMT3L using 5'-G CATGCGTTCTAATTAGAAUGCATG-3' and 3'-GTA CGS AAG ATT AAT CTT GCG TAC G-5' as substrate and SAM as cosubstrate at 10 uM incubated for 1 hr. The format is protein-complex assay. The method in brief:
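Dnmt3a-3L (0.5 μM) with 5 μM dsDNA, 25 μM SAM and 10 μM inhibitor in 20 mM Tris pH 7.5, 40 mM NaCl, 4 mM DTT, 20% glycerol, run 1 h at 37 °C.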

A short description of assay [7]: Binding affinity to Clostridioides difficile-specific DNA adenine methyltransferase by MicroCal PEAQ ITC analysis. The method in brief: (§2)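 Test compound (200–900 μM) titrated into CamA (20–60 μM) at 25 °C in 325 mM NaCl, 20 mM Tris–HCl pH 7.5, 0.5 mM TCEP, 10% DMSO; 0.2 μL initial plus 18 × 2 μL injections. Reverse titration used for poorly soluble compounds. Data fitted to a one-site model with offset subtracted; K_D, ΔH, −TΔS and ΔG derived from the fit.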

The nature of assay [8]: Inhibition of Clostridioides difficile-specific DNA adenine methyltransferase PDB 8CXS using 5'-CGA TTC AAA AAG TCC CAA G-3' and 3'-GCT AAG TTT TTC AGG GTT C-5' as substrate and SAM as cosubstrate preincubated for 5 mins followed by substrate and cosubstrate addition and measured after 3 mins by MTase-Glo assay. In outline:
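Reaction started with 2.5 μM dsDNA and 40 μM SAM (final), run 3 min, then quenched with 0.1% TFA. SAH measured by MTase-Glo luminescence against an SAH standard curve.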

Assay [9] is described as follows: Binding affinity to Clostridioides difficile-specific DNA adenine methyltransferase PDB 8CXS by MicroCal PEAQ ITC analysis. In outline: as §2
The nature of assay [10]: Inhibition of Clostridioides difficile-specific DNA adenine methyltransferase mediated methylation using 5'-CGA TTC AAA AAG TCC CAA G-3' and 3'-GCT AAG TTT TTC AGG GTT C-5' as substrate and SAM as cosubstrate preincubated for 5 mins followed by substrate and cosubstrate addition and measured after 3 mins by MTase glo assay.
The nature of assay [11]: Binding affinity to Clostridioides difficile-specific DNA adenine methyltransferase by MicroCal PEAQ-ITC instrument analysis.

Chain of DNMT3A-DNMT3L (Mus musculus) (Q9CWR8 whole entry, looked up, other chains not shown): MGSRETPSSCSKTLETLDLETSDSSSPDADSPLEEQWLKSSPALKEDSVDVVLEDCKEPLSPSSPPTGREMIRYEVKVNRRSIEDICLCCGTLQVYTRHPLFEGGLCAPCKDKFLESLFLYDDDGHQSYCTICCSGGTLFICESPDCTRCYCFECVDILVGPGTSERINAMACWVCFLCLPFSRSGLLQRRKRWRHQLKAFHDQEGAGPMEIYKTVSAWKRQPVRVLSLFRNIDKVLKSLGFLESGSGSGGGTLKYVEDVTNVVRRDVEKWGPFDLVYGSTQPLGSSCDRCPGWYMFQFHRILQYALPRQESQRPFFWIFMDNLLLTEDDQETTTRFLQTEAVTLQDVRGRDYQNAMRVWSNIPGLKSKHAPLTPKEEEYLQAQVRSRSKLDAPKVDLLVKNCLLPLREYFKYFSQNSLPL
Chain of mRNA (2'-O-methyladenosine-N(6)-)-methyltransferase (Homo sapiens) (Q9H4Z3 whole entry): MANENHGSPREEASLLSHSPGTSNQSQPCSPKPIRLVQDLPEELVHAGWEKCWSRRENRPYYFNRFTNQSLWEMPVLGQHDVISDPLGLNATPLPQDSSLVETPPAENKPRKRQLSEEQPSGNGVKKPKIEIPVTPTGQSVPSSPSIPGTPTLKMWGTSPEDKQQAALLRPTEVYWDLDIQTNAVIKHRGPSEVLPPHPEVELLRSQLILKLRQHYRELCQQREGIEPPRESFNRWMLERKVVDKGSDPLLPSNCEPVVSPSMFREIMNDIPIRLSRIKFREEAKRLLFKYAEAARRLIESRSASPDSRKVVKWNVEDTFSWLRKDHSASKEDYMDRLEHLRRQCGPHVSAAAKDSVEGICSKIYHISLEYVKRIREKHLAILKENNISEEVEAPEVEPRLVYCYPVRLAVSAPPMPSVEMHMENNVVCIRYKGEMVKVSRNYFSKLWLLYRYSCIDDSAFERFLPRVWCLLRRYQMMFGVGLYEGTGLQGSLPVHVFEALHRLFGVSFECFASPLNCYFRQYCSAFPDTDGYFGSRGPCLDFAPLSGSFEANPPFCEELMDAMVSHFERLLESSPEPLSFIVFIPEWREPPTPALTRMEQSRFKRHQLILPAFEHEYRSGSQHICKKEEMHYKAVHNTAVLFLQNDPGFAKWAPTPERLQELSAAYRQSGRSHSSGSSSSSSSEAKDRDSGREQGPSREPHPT

As usually defined, the IC50 is the point on the concentration scale where inhibition reaches its midpoint. Higher therefore signals weaker potency. Broadly, the Kd is the concentration at which binding is half-saturated. Low values mean tighter binding, high ones weaker binding. Turning to `Nc1ncnc2c1ncn2[C@@H]1O[C@H](C[C@@H](N)CC[C@H](N)C(=O)O)[C@@H](O)[C@H]1O` [SINEFUNGIN], the IC50 in assay [1] was found to be 24 µM. Also, the Kd in assay [2] came to 23 µM. Besides, the inhibition result in assay [3], in assay [4], in assay [5] and in assay [6] was “Active” in each case.

As for `Nc1ncnc2c1ncn2[C@@H]1O[C@H](CO)[C@@H](O)[C@H]1O` [ADENOSINE], in assay [7], the Kd was over 70 µM.

Consider `CSC[C@H]1O[C@@H](n2cnc3c(N)ncnc32)[C@H](O)[C@@H]1O` [METHYLTHIOADENOSINE], for which the IC50 in [8] and in [10] was 18 µM in each case. Further, the Kd in assay [9] turned out to be 10 µM; in assay [11], 11 µM.
